Experimental data: ChEMBL document CHEMBL1240504, “Synthesis of substituted thieno[2,3-d]pyrimidine-2,4-dithiones and their S-glycoside analogues as potential antiviral and antibacterial agents” (Eur J Med Chem, 2010)
≈ marks a conversion by molar mass, not a printed value.

Legend:
Escherichia coli [1] = test: Antibacterial activity against Escherichia coli MTCC 41 at 128 mg/ml after 16 hrs by disk diffusion test; assay type: functional; set-up: dose or concentration left out as unconfirmed; details: MTCC 41, 16 h, read-out: IZ
[2] = Therapeutic index, ratio of IC50 for human CEM cells to EC50 for HIV1; assay type: cell-based, CCRF-CEM; details: read-out: Ratio IC50/EC50
In short: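 CEM T4 lymphocytes, with or without HIV-1, were incubated with serially diluted compounds (DMSO solution diluted 1:100 in medium; 1:200 final dilution after cells and virus were added) at 37 °C in 5% CO2 for 6 days. Controls were untreated and AZT-treated. Read-out was XTT formazan, measured spectrophotometrically plus microscopy. EC50 is 50% protection from cytopathic effect; IC50 is 50% growth inhibition in uninfected cultures.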

CCRF-CEM = test: Cytotoxicity against […] human CEM cells after 6 days by XTT assay; assay type: cell-based; details: 144 h
In short: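 Uninfected CEM cultures given serial compound dilutions (DMSO, 1:200 final dilution). Incubated 6 days at 37 °C, 5% CO2, then read by XTT formazan. IC50 is the molar concentration causing 50% inhibition of cell growth.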

Human alphaherpesvirus 1 = test: Antiviral activity against HSV1 infected in african green monkey Vero cells after 6 hrs by plaque reduction assay; assay type: functional; set-up: scale not given: the % may be the effect or the level left
In short: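 Modified plaque reduction in 96-well trays with no thickening overlay. Compounds dissolved in DMSO and diluted into medium, then serially diluted and added in triplicate to confluent Vero monolayers. Titred HSV-1 added in medium with 10% calf serum. Incubated 6 h at 37 °C, 5% CO2. Cells fixed with 3.7% formaldehyde and examined visually. The end-point concentration was taken from the dilution series.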

Pseudomonas putida [3] = test: Antibacterial activity against ampicillin-resistant Pseudomonas putida MTCC 1072 at 64 mg/ml after 16 hrs by disk diffusion test; assay type: functional; set-up: dose or concentration left out as unconfirmed; details: MTCC 1072, 16 h, read-out: IZ
Pseudomonas putida [4] = test: Antibacterial activity against ampicillin-resistant Pseudomonas putida MTCC 1072 after 12 to 16 hrs by turbidity assay; assay type: functional
In short: (§1)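 Broth dilution MIC in LB broth. Tubes inoculated, incubated 12–16 h and scored by eye for turbidity (growth) versus clear (no growth).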

[5] = tested on: Human immunodeficiency virus 1; test: Antiviral activity against HIV1 infected in human CEM cells assessed as protection against virus-induced cytopathic effect after 6 days by XTT assay; assay type: functional, organism-based; details: Human immunodeficiency virus 1, CCRF-CEM, 144 h
In short: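 CEM T4 lymphocytes received serially diluted compounds (DMSO stock diluted 1:100 in medium, 1:200 final dilution), then HIV-1. Incubated 6 days at 37 °C, 5% CO2. Formazan read spectrophotometrically after XTT, with microscopic check for viable cells. EC50 is the concentration giving 50% protection against the HIV cytopathic effect. AZT-treated wells served as positive control.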

Escherichia coli [6] = test: Antibacterial activity against Escherichia coli MTCC 41 at 64 mg/ml after 16 hrs by disk diffusion test; assay type: functional; set-up: dose or concentration left out as unconfirmed; details: MTCC 41, 16 h, read-out: IZ
Pseudomonas putida [7] = test: Antibacterial activity against ampicillin-resistant Pseudomonas putida MTCC 1072 at 128 mg/ml after 16 hrs by disk diffusion test; assay type: functional; set-up: dose or concentration left out as unconfirmed; details: MTCC 1072, 16 h, read-out: IZ
Staphylococcus aureus [8] = test: Antibacterial activity against Staphylococcus aureus MTCC 1144 at 128 mg/ml after 16 hrs by disk diffusion test; assay type: functional; set-up: dose or concentration left out as unconfirmed; details: MTCC 1144, 16 h, read-out: IZ
Staphylococcus aureus [9] = test: Antibacterial activity against Staphylococcus aureus MTCC 1144 at 64 mg/ml after 16 hrs by disk diffusion test; assay type: functional; details: MTCC 1144, 16 h, read-out: IZ
In short: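 Disk diffusion (zone of inhibition). Bacterial isolate spread evenly over an agar plate. A filter disk carrying a known amount of compound was placed on the surface and the compound left to diffuse. The inhibition zone in the lawn was read after 16 h incubation.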

Vero = test: Cytotoxicity against african green monkey Vero cells assessed as loss of monolayer present around the plaques; assay type: cell-based; details: Chlorocebus sabaeus
In short: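 Vero monolayers in serial-dilution trays with HSV-1, run in triplicate, 6 h at 37 °C, 5% CO2. Cells fixed with 3.7% formaldehyde and examined visually. IC50 is the concentration giving about 50% loss of the monolayer around HSV-1 plaques.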

Staphylococcus aureus [10] = test: Antibacterial activity against Staphylococcus aureus MTCC 1144 after 12 to 16 hrs by turbidity assay; assay type: functional; in short: as §1
Escherichia coli [11] = test: Antibacterial activity against Escherichia coli MTCC 41 after 12 to 16 hrs by turbidity assay; assay type: functional; in short: as §1

Structure (SMILES) | zone of inhibition (Escherichia coli [1]) [mm] | selectivity ratio [2] | IC50 (CCRF-CEM) [µM] | Activity (Human alphaherpesvirus 1) [%] | zone of inhibition (Pseudomonas putida [3]) [mm] | MIC (Pseudomonas putida [4]) [µg/mL] | EC50 [5] [µM] | zone of inhibition (Escherichia coli [6]) [mm] | zone of inhibition (Pseudomonas putida [7]) [mm] | zone of inhibition (Staphylococcus aureus [8]) [mm] | zone of inhibition at 64000 µg/mL (Staphylococcus aureus [9]) [mm] | IC50 (Vero) [µM] | MIC (Staphylococcus aureus [10]) [µg/mL] | MIC (Escherichia coli [11]) [µg/mL]
S=c1[nH]c(=S)c2c3c(sc2[nH]1)CCCC3 | > 3 | > 15.4 | 6.5 | 0 | < 1 | 128 (≈ 503 µM) | > 100 | > 3 | > 3 | > 3 | < 1 | 0.07 | 128 (≈ 503 µM) | 64 (≈ 252 µM)
S=c1[nH]c(=S)c2c3c(sc2[nH]1)CCCCC3 | > 3 | > 19.1 | 5.25 | 0 | > 2 | 128 (≈ 477 µM) | > 100 | > 3 | > 3 | > 2 | > 2 | 0.09 | > 128 | 64 (≈ 238 µM)
CSc1nc2sc3c(c2c(=S)[nH]1)CCCC3 | > 3 | > 1 | > 100 | 0 | < 1 | 128 (≈ 477 µM) | > 100 | < 1 | > 3 | > 3 | < 1 | 0.64 | 128 (≈ 477 µM) | 128 (≈ 477 µM)
CSc1nc2sc3c(c2c(=S)[nH]1)CCCCC3 | > 3 | > 1 | > 100 | 0 | < 1 | 128 (≈ 453 µM) | > 100 | < 1 | > 3 | > 3 | > 2 | 0.45 | 128 (≈ 453 µM) | 128 (≈ 453 µM)
OC[C@H]1O[C@@H](Sc2nc3sc4c(c3c(=S)[nH]2)CCCCC4)[C@H](O)[C@@H](O)[C@H]1O | – | > 1 | > 100 | 0 | – | – | > 100 | – | – | – | – | 0.38 | – | –
S=c1c2c3c(sc2nc2n(-c4ccccc4)nc(-c4ccccc4)n12)CCCC3 | > 3 | – | – | – | < 1 | 128 (≈ 309 µM) | – | < 1 | > 3 | > 3 | < 1 | – | 128 (≈ 309 µM) | 128 (≈ 309 µM)
CC(=O)c1nn(-c2ccc([N+](=O)[O-])cc2)c2nc3sc4c(c3c(=S)n12)CCCC4 | > 3 | – | – | – | > 2 | 128 (≈ 301 µM) | – | > 3 | > 3 | > 2 | > 2 | – | > 128 | 64 (≈ 150 µM)
CCOC(=O)c1nn(-c2ccc(C)cc2)c2nc3sc4c(c3c(=S)n12)CCCC4 | > 3 | – | – | – | < 1 | 128 (≈ 301 µM) | – | < 1 | > 3 | > 3 | > 2 | – | 128 (≈ 301 µM) | 128 (≈ 301 µM)
CC(=O)OC[C@H]1O[C@@H](Sc2nc3sc4c(c3c(=S)[nH]2)CCCCC4)[C@H](OC(C)=O)[C@@H](OC(C)=O)[C@@H]1OC(C)=O | > 2 | – | – | – | > 2 | 128 (≈ 214 µM) | – | > 2 | > 3 | > 2 | > 2 | – | > 128 | > 128
OC[C@H]1O[C@@H](Sc2nc3sc4c(c3c(=S)[nH]2)CCCCC4)[C@H](O)[C@@H](O)[C@@H]1O | < 1 | – | – | – | < 1 | > 128 | – | < 1 | < 1 | < 1 | < 1 | – | > 128 | > 128
CC(=O)c1nn(-c2ccc(Cl)cc2)c2nc3sc4c(c3c(=S)n12)CCCC4 | – | > 1 | > 100 | 0 | – | – | > 100 | – | – | – | – | 0.09 | – | –
CC(=O)c1nn(-c2ccc(Cl)cc2)c2nc3sc4c(c3c(=S)n12)CCCCC4 | – | > 1 | > 100 | 0 | – | – | > 100 | – | – | – | – | 0.07 | – | –
CC(=O)OC[C@H]1O[C@@H](Sc2nc3sc4c(c3c(=S)[nH]2)CCCC4)[C@@H](OC(C)=O)[C@@H]1OC(C)=O | > 3 | > 1 | > 100 | 0 | < 1 | 128 (≈ 250 µM) | > 100 | > 3 | > 3 | > 3 | > 3 | 1.39 | 64 (≈ 125 µM) | 64 (≈ 125 µM)
CC(=O)OC[C@H]1O[C@@H](Sc2nc3sc4c(c3c(=S)[nH]2)CCCCC4)[C@@H](OC(C)=O)[C@@H]1OC(C)=O | < 1 | > 1 | > 100 | 0 | < 1 | > 128 | > 100 | < 1 | < 1 | < 1 | < 1 | 1.15 | > 128 | > 128
CC1(C)S[C@@H]2[C@H](NC(=O)[C@H](N)c3ccccc3)C(=O)N2[C@H]1C(=O)O [AMPICILLIN] | > 5 | – | – | – | 0 | > 256 | – | > 5 | 0 | > 5 | > 5 | – | – | 16 (≈ 45.8 µM)
Cc1cn([C@H]2C[C@H](N=[N+]=[N-])[C@@H](CO)O2)c(=O)[nH]c1=O [ZIDOVUDINE] | – | – | 0.7 | – | – | – | – | – | – | – | – | – | – | –
